Published values from different studies.
Protocols differ between the studies behind these lines.
Effect on: cell growth or viability

| Structure (SMILES) | cell line | assay | setting | IC50 [µM] |
| --- | --- | --- | --- | --- |
| O=C1Nc2ccccc2C(=O)CCc2cc(O)ccc21 | L6 | – | – | 84 |
| COc1cc(N(C)CCN(C)C)c(NC(=O)/C=C/C(C)C)cc1Nc1nc(N2CCc3sccc3C2)c2sccc2n1 | NCI-H460 | MTT | – | > 50 |
| O=C(O)c1ccc2c(c1)C(=O)CCc1ccccc1C(=O)N2 | L6 | – | – | 220 |
| Cc1ccc(-c2cc(COCc3ccc(C(C)C)cc3)c3cccnc3c2O)cc1 | MDA-MB-453 | MTS | 72 h | 0.9 |
| N[C@@H](CC(=O)N1CCN(C(c2ccc(F)cc2)c2ccc(F)cc2)CC1)C(=O)N1Cc2ccccc2C1 | RS4-11 | ATP luminescence | 24 h | 28.3 |
| CC(C)=CCC/C(C)=C/COc1ccc2ccc(=O)oc2c1 | COLO 205 | MTT | 72 h | 63.1 |
| CC(C)[C@H](N)c1nc2cc(-c3ccnc(Cl)c3)sc2c(=O)[nH]1 | COLO 205 | MTT | – | 1.6 |
| COc1cc2ccc(=O)oc2cc1OC | COLO 205 | MTT | 72 h | > 100 |
| C=C[C@H]1C[N@@]2CC[C@H]1C[C@@H]2[C@@H](O)c1ccnc2ccc(OC)cc12 | MDCK-II | MTT | 48 h | 267 |
| Nc1nc(F)nc2c1ncn2[C@@H]1O[C@H](COP(=O)(O)O)[C@@H](O)[C@@H]1O | GISTT1 | resazurin | 72 h | > 1 |
| COc1ccc(C(=O)c2cc3c(-c4ccccc4)c(O)ccc3o2)cc1 | L1210 | – | 48 h | 1.3 |
| O=C1Nc2ccc(C(F)(F)F)cc2C(=O)CCc2ccccc21 | L6 | – | – | 9 |
| CCN(CC)CCCC(C)Nc1ccnc2cc(Cl)ccc12 (centres unmarked) | GISTT1 | resazurin | 72 h | > 1 |
| CCC(=O)Nc1cc(Nc2nc(Nc3cnn(C)c3)c3sccc3n2)c(OC)cc1N(C)CCN(C)C | NCI-H460 | MTT | – | > 50 |
| COc1ccc2oc(C(=O)c3ccccc3)cc2c1-c1ccccc1 | L1210 | – | 48 h | > 50 |
| CCN1C(=O)N(c2c(F)c(OC)cc(OC)c2F)Cc2cnc3[nH]c(CN4CCOCC4)cc3c21 | MDA-MB-453 | ATP luminescence | 96 h | 0.0764 |
| O=c1c(O[C@@H]2O[C@H](CO)[C@@H](O)[C@H](O)[C@H]2O)c(-c2ccc(O)c(O)c2)oc2cc(O)cc(O)c12 | SCaBER | ATP luminescence | 72 h | 8.66 |
| COc1ccc2c(c1)C(=O)CCc1ccccc1C(=O)N2 | L6 | – | – | 47 |
| COc1ccccc1C(=O)c1cc2c(-c3ccccc3)c(OC)ccc2o1 | L1210 | – | 48 h | > 50 |

| Structure (SMILES) | cell line | assay | setting | IC50 [µM] |
| --- | --- | --- | --- | --- |
| COc1cc([C@@H]2c3cc4c(cc3[C@@H](O[C@@H]3O[C@@H]5CO[C@@H](C)O[C@H]5[C@H](O)[C@H]3O)[C@H]3COC(=O)[C@H]23)OCO4)cc(OC)c1O | GISTT1 | resazurin | 72 h | > 1 |
| COc1cccc(C(=O)c2cc3c(-c4ccccc4)c(O)ccc3o2)c1 | L1210 | – | 48 h | 38 |
| C[C@@H]1O[C@@H](O[C@H]2C[C@@H](O)[C@]3(CO)[C@H]4[C@H](O)C[C@]5(C)[C@@H](C6=CC(=O)OC6)CC[C@]5(O)[C@@H]4CC[C@]3(O)C2)[C@H](O)[C@H](O)[C@H]1O | GISTT1 | resazurin | 72 h | 0.21 |
| O=C1Nc2ccc(F)cc2C(=O)CCc2ccccc21 | L6 | – | – | 110 |
| CCC(=O)Nc1cc(Nc2nc(N3CCc4sccc4C3)c3cccnc3n2)c(OC)cc1N1CCOCC1 | NCI-H460 | MTT | – | > 50 |
| O=[N+]([O-])c1ccc(Cn2cc(Cn3c4ccccc4c4nc5ccccc5nc43)nn2)cc1 | INS1 | MTT | 24 h | > 100 |
| CC(C)[C@H](N)c1nc2cc(-c3ccnnc3)sc2c(=O)[nH]1 | COLO 205 | MTT | – | 5.97 |
| O=C1Nc2ccccc2C(=O)CCc2ccc(F)cc21 | L6 | – | – | 110 |
| C#C[C@]1(O)CC[C@H]2[C@@H]3CCC4=Cc5oncc5C[C@]4(C)[C@H]3CC[C@@]21C | GISTT1 | resazurin | 72 h | > 1 |
| CCOC(=O)c1ccc2c(c1)C(=O)CCc1ccccc1C(=O)N2 | L6 | – | – | 15 |
| CC(C)C[C@H](NC(=O)[C@H](Cc1ccccc1)NC(=O)c1cnccn1)B(O)O | NCI-H1838 | ATP luminescence | – | 0.053 |
| O=C1Nc2ccccc2C(=O)CCc2cc(F)ccc21 | L6 | – | – | 96 |
| COc1cc(-c2oc3cc(O)cc(O)c3c(=O)c2O)ccc1O | SCaBER | ATP luminescence | 72 h | 43.2 |
| CC(C)C[C@H](NC(=O)[C@H](Cc1ccccc1)NC(=O)c1cnccn1)B(O)O | GISTT1 | resazurin | 72 h | < 0.07 |
| O=c1[nH]cc(F)c(=O)[nH]1 | L1210 | – | 48 h | 0.49 |
| CC(=O)[C@]1(O)Cc2c(O)c3c(c(O)c2[C@@H](O[C@H]2C[C@H](N)[C@H](O)[C@H](C)O2)C1)C(=O)c1ccccc1C3=O | GISTT1 | – | 72 h | 0.09 |
| COc1ccc(/C=C\c2cc(OC)c(OC)c(OC)c2)cc1O | L1210 | – | 48 h | 0.0032 |
| COc1cccc2c1C(=O)c1c(O)c3c(c(O)c1C2=O)C[C@@](O)(C(=O)CO)C[C@@H]3O[C@H]1C[C@H](N)[C@H](O)[C@H](C)O1 | GISTT1 | resazurin | 72 h | 0.31 |
| COc1cc(OC)cc(C(=O)c2cc3c(-c4ccccc4)c(OC)ccc3o2)c1 | L1210 | – | 48 h | > 50 |
